PKD1 kinase inh: inhibitors of human PKD1 kinase. Q15139. PKD1 kinase fluorescence polarization assay. inhibition, % (test concentration not listed). 200,000 compounds, 0.056% hits. AID 797; in the data active = inhibition above about 50%
MDM2 E3 inh: Mdm2 E3 ligase (human) inhibition. cell-based MDM2 ubiquitination luciferase reporter, 2 h; 0 = plate control, 100 = twice control, blank-subtracted. signal enhancement, % at 5 µM. 210,000 compounds, 0.11% hits. AID 1230;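 active = signal enhancement of 30% or more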;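 also: luminescence tracks abundance of the self-degrading MDM2-luciferase fusion protein; higher signal means inhibition of MDM2 E3 ligase activity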
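Assay system: stable mammalian line carrying autodegrading MDM2–luciferase fusion reporter; Input: 2000 cells in each well; Compound dosing: single-point 5 µM; Schedule: 2 h compound exposure at 37 °C; Signal: SteadyLite luciferase luminescence after 15 min room-temperature reagent incubation; Evaluation: % luminescence enhancement versus blank-corrected plate control mean; Benchmarks: plate controls and plate blanks.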
Arbovirus inh: arbovirus infection inhibition. arbovirus infection cell-based antiviral screen. inhibition, % at 10 µM. 200,000 compounds, 0.37% hits. AID 1251; in the data active = inhibition above about 30%
Cl transport mod: KCC2 (human) Cl- transport modulation | Q9H2X9 | KCC2 cells, thallium flux FluoZin-2 fluorescence | B-score of Tl+ flux slope (higher = more flux/activation; lower = inhibition) at 10 µM | 190,000 compounds, 2.2% hits | AID 1456;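 active = thallium flux slope and its plate-corrected score both differing from the plate sample mean at a set confidence after two filtering rounds, in either direction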;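 also: slope of fluorescence scaled to starting intensity during 10 to 20 s after thallium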
Target sequence (Q9H2X9 whole entry, looked up): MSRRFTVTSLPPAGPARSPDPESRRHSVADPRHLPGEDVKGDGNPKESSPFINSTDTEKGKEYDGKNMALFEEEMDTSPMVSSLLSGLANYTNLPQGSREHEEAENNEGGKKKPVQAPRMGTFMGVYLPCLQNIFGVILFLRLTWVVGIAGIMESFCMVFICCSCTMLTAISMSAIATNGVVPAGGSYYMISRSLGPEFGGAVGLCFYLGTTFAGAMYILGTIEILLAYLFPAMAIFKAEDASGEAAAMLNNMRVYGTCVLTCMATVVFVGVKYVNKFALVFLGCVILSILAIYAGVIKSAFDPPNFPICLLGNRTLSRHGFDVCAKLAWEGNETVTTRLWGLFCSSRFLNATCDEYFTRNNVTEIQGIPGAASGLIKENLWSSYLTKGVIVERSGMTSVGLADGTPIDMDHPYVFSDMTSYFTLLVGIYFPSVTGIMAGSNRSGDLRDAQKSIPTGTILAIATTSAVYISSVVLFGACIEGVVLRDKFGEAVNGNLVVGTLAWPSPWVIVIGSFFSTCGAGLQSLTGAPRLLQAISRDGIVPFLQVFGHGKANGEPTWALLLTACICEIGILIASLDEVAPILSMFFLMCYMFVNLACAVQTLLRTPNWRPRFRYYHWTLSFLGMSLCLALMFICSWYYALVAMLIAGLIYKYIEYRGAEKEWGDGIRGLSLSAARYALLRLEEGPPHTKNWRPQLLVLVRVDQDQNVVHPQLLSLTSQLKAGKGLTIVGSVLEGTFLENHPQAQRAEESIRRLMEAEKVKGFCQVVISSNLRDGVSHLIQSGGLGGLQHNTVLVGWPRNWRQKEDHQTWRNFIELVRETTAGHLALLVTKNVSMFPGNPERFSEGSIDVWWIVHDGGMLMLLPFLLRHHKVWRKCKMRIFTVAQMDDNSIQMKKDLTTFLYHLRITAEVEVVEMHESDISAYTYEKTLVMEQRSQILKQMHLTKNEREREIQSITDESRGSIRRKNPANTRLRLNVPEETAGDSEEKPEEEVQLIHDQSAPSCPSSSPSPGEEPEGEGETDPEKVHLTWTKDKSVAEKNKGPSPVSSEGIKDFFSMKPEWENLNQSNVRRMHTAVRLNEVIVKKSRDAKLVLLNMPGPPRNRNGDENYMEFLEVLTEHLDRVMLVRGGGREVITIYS
ROMK mod: modulators of human ROMK potassium channel; Tet-inducible ROMK, thallium flux fluorescence; actives lie on both sides; B-score at 10 µM; 130,000 compounds, 2% hits;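 active = signal ratio slope over the read window, or its plate-corrected B-score, at least 3 SD from the plate mean, either direction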;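 also: B-score of the F/F0 ratio slope over 7 to 12 s after thallium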
m-calpain inh: blocks pig calpain II enzyme activity. inhibition, % at 16 µM. AID 1236. 220,000 compounds, 0.37% hits. purified calpain II, fluorogenic peptide substrate, 30 min;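 active = inhibition above about 50%, limit read from the data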
ROMK retest: retested hit modulating human ROMK potassium channel; normalized thallium flux (F/F0 slope) at 10 µM; shares compounds with ROMK mod; ROMK thallium flux, fluorescence ratio; stronger effect = lower value; 3,000 compounds, 54% hits; AID 1917;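 active = Flux at 10 µM at least 3 SD below or above vehicle control mean in one or both replicates; inconclusive = no clear call, values can overlap the other calls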
Of the large screens only hits and unclear results are named; the others gave an inactive call (follow-up assays come after a bar, where shown). Sampled rows, rich in hits. Any-hit rate of the full collection: about 3.7%.

O=C(O)CCCCCN1C(=O)/C(=C\c2ccncc2)SC1=S	ROMK mod -4.1 | ROMK retest 0.049
COc1cc(/C=C/C(=O)CC(=O)/C=C/c2ccc(O)c(OC)c2)ccc1O	none (no result: MDM2 E3 inh, ROMK mod)
CCOCCCn1c(=NC(=O)c2cccs2)c(C#N)cc2c(=O)n3ccccc3nc21	none (no result: PKD1 kinase inh, Arbovirus inh, ROMK mod)
CCc1cccc(CC)c1NC(=S)NCCc1ccc(O)c(O)c1	none
Cc1cccc(N=Cc2cc(Br)cc(Cl)c2O)c1	ROMK mod 4.1 | ROMK retest 0.12
CSc1nnc(C)c(=O)n1COC(=O)COc1ccc(Cl)cc1Cl	none
COc1cc(NC(=O)CN2CCN(Cc3ccc4c(c3)OCO4)CC2)cc(OC)c1	none
O=C(O)CCS(=O)(=O)c1nc(-c2cccs2)cc(C(F)(F)F)n1	none (no result: Cl transport mod)
Cc1ccnn1CC(=O)N/N=C/c1cn[nH]c1-c1ccc(F)cc1	none (no result: PKD1 kinase inh, Arbovirus inh, ROMK mod)
O=c1cc(-c2ccc(O)cc2)oc2ccc(O)cc12	ROMK mod 2.5 | ROMK retest inactive
COc1ccc(CN2CCC(N(CCc3ccccc3)Cc3ccccc3)CC2)c(OC)c1	ROMK mod -3.32 | ROMK retest 0.0508
CCOC(=O)c1sc(NC(=O)CSC(=S)N2CCN(C)CC2)nc1C	none (no result: PKD1 kinase inh, Arbovirus inh, ROMK mod)
Cc1cc(N)n(-c2ncnc3scc(-c4ccccc4)c23)n1	ROMK mod 1.6 (no result: MDM2 E3 inh) | ROMK retest inactive
COC(=O)C(Cc1ccccc1)NS(=O)(=O)c1ccc(F)cc1Br (stereo unspecified)	none (no result: PKD1 kinase inh, Arbovirus inh, ROMK mod)
c1ccc(CSc2n[nH]c(-c3ccco3)n2)cc1	ROMK mod 2 | ROMK retest inactive
Cc1ccc(SCC(=O)c2ccc(CC(=O)O)s2)cc1	none (no result: PKD1 kinase inh, Arbovirus inh, ROMK mod)
COc1ccc(CN2CCN(S(=O)(=O)c3ccc(NC(C)=O)cc3)CC2)c(OC)c1OC	none
CCN(C(=O)CSc1nnc(Cc2cccc3ccccc23)n1N)C1CCS(=O)(=O)C1 (stereo unspecified)	none (no result: ROMK mod)
COc1cccc(C2CC(c3cccs3)=NN2C(=O)CSC2=NN3CCCC(=O)N=C3S2)c1OC (stereo unspecified)	none (no result: Cl transport mod, ROMK mod)
CC(C)(C)c1ccc(Cn2c(=N)n(CC(O)c3ccco3)c3ccccc32)cc1 (stereo unspecified)	ROMK mod -2.7 (no result: Cl transport mod) | ROMK retest 0.051
CCCS(=O)(=O)NCc1ccc2c(c1)cc(C)n2C	none
O=S(=O)(NCc1ccccn1)c1ccc(Cl)s1	none
N#C/C(=C/c1ccc(N2CCCCCC2)o1)c1cccc(F)c1	ROMK mod -2.9 | ROMK retest 0.057
Cc1ccc(-c2c[n+](CC(=O)Nc3nc(-c4ccccc4)cs3)c3n2CCC3)cc1	ROMK mod -4.6 (no result: PKD1 kinase inh, Arbovirus inh) | ROMK retest 0.06
CCC1Oc2ccc(C)cc2N(CC(=O)N(Cc2ccc(C)o2)C2CC(C)(C)NC(C)(C)C2)C1=O (stereo unspecified)	ROMK mod -6.9 | ROMK retest 0.059
Nc1ccc(S(=O)(=O)N2CCCC2)cc1Cl	none (no result: PKD1 kinase inh, Arbovirus inh, ROMK mod)
Cn1c(=S)[nH]c2[nH]c(=O)cnc2c1=O	none
C=CCn1c(N2C(=O)CC(Cc3ccccc3)C2=O)nc2ccccc21 (stereo unspecified)	none (no result: ROMK mod)
Cc1ccc(-n2nc(C)cc2NC(=O)c2ccc(C)s2)cc1	none
Cc1nc2nc(-c3cccs3)cn2nc1C	ROMK mod -8.54 | ROMK retest 0.0417
Cc1cccc(N2CCN(C(=O)c3ccc(N4CCCC4=O)cc3)CC2)c1C	none
CCOC(=O)c1c(C)c(C)n(Cc2cccc(OC)c2OC)c1C	none
CCC(NC(=O)N(Cc1ccccc1)Cc1ccc2c(c1)OCO2)(C(F)(F)F)C(F)(F)F	none (no result: ROMK mod) | ROMK retest inactive
Cc1ccc(SC(C)c2nc(-c3ccncc3)no2)cc1 (stereo unspecified)	ROMK mod -3.1 | ROMK retest 0.067
O=C1CC(N2CCN(c3ccc(O)cc3)CC2)C(=O)N1Cc1cccs1 (stereo unspecified)	none (no result: ROMK mod)
Cc1ccc(NC(=S)NNC(=O)c2ccc(N3CCOCC3)c([N+](=O)[O-])c2)cc1Cl	none
O=C(N/N=C/c1cccs1)c1cc(-c2ccncc2)nc2ccccc12	ROMK mod 4.2 | ROMK retest inactive
CCCCN(C)CCNC(=O)c1ccc2c(c1)NC(=O)C(N1CCCCC1)S2 (stereo unspecified)	none (no result: ROMK mod, m-calpain inh)
CCN1CCN(CCNC(=O)c2ccc(/C=C3/Sc4ccccc4N(Cc4ccccc4C)C3=O)cc2)CC1	ROMK mod -3.6 | ROMK retest inactive
C[C@@H]1CN(Cc2cn(C)nc2-c2cccc(Cl)c2)C[C@H](C)O1	none (no result: ROMK mod)
CCCCCCCn1c(=N)n(CC(O)c2ccco2)c2ccccc21 (stereo unspecified)	ROMK mod -4.3 | ROMK retest 0.061
CC1(C)CC(/C=C/c2ccccc2)=Nc2ccccc2N1	none (no result: PKD1 kinase inh, Arbovirus inh, ROMK mod) | ROMK retest 0.036
COc1ccc(C(=O)C(CCC(CNC(C)(C)C)C(=O)c2ccc(OC)cc2)CNC(C)(C)C)cc1 (stereo unspecified)	none (no result: ROMK mod) | ROMK retest 0.066
CCOP(=O)(OCC)C(NC(=O)Nc1ccc(C)cc1)C(N)=O (stereo unspecified)	none (no result: PKD1 kinase inh, Arbovirus inh, Cl transport mod, ROMK mod)
O=C(c1ccc(S(=O)(=O)N2CCOCC2)cc1)N1CCOCC1	none (no result: ROMK mod)
CCOC(=O)CN1C=C(c2ccc3ccccc3n2)C(C[N+](=O)[O-])c2ccccc21 (stereo unspecified)	ROMK mod -3.78 | ROMK retest 0.0491
C=CC1CN(CC(=O)OC)S(=O)(=O)c2ccccc21 (stereo unspecified)	none (no result: PKD1 kinase inh, Arbovirus inh, ROMK mod) | ROMK retest inactive
COc1ccc2cc(Br)ccc2c1CC(=O)NC1CC(C)(C)NC(C)(C)C1	ROMK mod -2.86 (no result: Cl transport mod) | ROMK retest 0.0669
OC(COCc1ccc(Cl)cc1)CN1CCN(CC(O)COCc2ccc(Cl)cc2)CC1 (stereo unspecified)	ROMK mod -3 | ROMK retest 0.054
O=C(C[n+]1cccc(CNC(=O)c2ccc(OC(F)F)cc2)c1)Nc1ccc(SC(F)F)cc1	ROMK mod -4 | ROMK retest inactive
O=C(Cc1cccs1)N(CC1CCCO1)C1(C(=O)NC2CCCC2)CCCCC1 (stereo unspecified)	ROMK mod -1.8 | ROMK retest inconclusive
COc1ccc2oc(=O)c(-c3nc(C)cs3)cc2c1	ROMK mod -5.1 | ROMK retest inactive
N#CC1=C(SCC(=O)Nc2ccccc2)NC(=O)CC1c1ccco1 (stereo unspecified)	none
O=C(c1cc2cc([N+](=O)[O-])ccc2s1)N1CCOCC1	none
N#Cc1c(C(F)(F)F)cc(-c2ccc(F)cc2)[nH]c1=O	none
CCN1CCN(CCCNC(=O)c2ccc(/C=C3/Sc4ccccc4N(Cc4ccccc4F)C3=O)cc2)CC1	ROMK mod -3.3 | ROMK retest inactive
Cc1ccc(C)c(NC(=O)c2cc(-c3cccnc3)nc3ccccc23)c1	none
N#C/C(=C/c1ccccc1[N+](=O)[O-])C(=O)NCc1ccco1	ROMK mod -2.4 | ROMK retest 0.045
COc1ccc(C(C)=O)cc1CN1C(=O)NC2(CCCCC2)C1=O	ROMK mod 2 | ROMK retest inactive
O=C(Cn1c(C(=O)NCC2CCCO2)cc2sccc21)c1ccccc1 (stereo unspecified)	none (no result: ROMK mod)
O=C(O)c1ccc(Nc2ncnc3c2cnn3Cc2ccccc2)cc1	none
O=C(O)c1cccc(-c2ccc(/C=c3/sc4nc5ccccc5n4c3=O)o2)c1	none (no result: PKD1 kinase inh, Arbovirus inh, ROMK mod) | ROMK retest 0.0401

Source: PubChem
